Test results from ChEMBL document CHEMBL2157903, “2-Arylbenzofuran-based molecules as multipotent Alzheimer's disease modifying agents” (Eur J Med Chem, 2012).
Active and inactive are the calls of the source. The calls are words filed in the database; no cut-off is given here.

Tests used:
[1] = target: T1, Cannabinoid receptor 1 (Homo sapiens, UniProt P21554); experiment: Displacement of [3H]CP-55940 from human recombinant CB1 receptor expressed in HEK293 cells at 10 uM after 90 mins; format: cell-based
T1 sequence (P21554 whole entry): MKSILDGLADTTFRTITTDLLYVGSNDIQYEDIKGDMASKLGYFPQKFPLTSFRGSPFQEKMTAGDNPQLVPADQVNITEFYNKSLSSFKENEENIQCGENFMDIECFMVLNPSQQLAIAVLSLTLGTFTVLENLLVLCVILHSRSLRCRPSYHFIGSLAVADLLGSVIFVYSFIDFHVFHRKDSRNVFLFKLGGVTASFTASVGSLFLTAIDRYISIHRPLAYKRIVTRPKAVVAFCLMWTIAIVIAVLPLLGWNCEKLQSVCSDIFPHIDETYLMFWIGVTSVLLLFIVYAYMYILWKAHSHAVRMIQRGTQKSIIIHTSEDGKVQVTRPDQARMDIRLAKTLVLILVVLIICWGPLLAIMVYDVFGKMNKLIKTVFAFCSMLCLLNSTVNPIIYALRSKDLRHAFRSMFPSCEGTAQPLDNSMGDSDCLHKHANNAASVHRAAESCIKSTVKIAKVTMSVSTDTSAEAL
Method in brief: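 Membranes from HEK-293 cells stably expressing human recombinant CB1 or CB2 were incubated with [³H]-CP-55,940 (0.14 nM for CB1; 0.084 nM for CB2) plus test compound for 90 min at 30 °C. Non-specific binding was defined with WIN 55212-2. Percent displacement of bound radioligand at the maximum tested concentration is reported. At least n = 3 experiments.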

[2] = target: Acetylcholinesterase (Homo sapiens, UniProt P22303); experiment: Inhibition of human recombinant AChE using acetylthiocholine iodide as substrate preincubated for 20 mins prior to substrate addition by Ellman's method
Chain of Acetylcholinesterase (P22303 whole entry): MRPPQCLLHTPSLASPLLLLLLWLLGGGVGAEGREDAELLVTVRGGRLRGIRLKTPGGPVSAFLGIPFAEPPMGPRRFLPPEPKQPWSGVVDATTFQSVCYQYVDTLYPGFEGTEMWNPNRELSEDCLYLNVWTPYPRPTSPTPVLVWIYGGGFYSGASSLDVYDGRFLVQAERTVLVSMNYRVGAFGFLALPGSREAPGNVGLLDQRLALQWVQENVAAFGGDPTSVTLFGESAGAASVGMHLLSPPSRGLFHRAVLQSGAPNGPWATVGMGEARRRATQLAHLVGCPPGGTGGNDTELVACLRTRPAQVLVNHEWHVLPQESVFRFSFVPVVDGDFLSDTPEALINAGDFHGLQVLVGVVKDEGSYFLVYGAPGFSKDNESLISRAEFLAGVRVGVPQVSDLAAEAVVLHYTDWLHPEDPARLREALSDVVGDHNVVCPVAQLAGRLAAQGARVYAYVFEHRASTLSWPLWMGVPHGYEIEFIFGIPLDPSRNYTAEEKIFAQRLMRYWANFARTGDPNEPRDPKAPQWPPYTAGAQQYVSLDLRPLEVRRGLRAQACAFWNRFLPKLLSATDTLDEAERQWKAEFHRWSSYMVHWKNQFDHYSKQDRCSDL
Method in brief: (§1)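 Ellman method with acetylthiocholine iodide (AChE) or butyrylthiocholine iodide (BuChE) as substrate. Enzyme and inhibitor preincubated 20 min at 37 °C before substrate addition. Blanks without enzyme corrected for non-enzymatic hydrolysis. Five inhibitor concentrations giving 20-80% inhibition. IC50 from linear regression of % inhibition vs log final concentration. Mean of two or three independent measurements, each in triplicate.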

[3] = Inhibition of amyloid beta (25 to 35) fibril formation at 10 uM incubated up to 6 hrs by UV-Vis spectrophotometric analysis
Method in brief: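 Aβ25-35 at 100 μM final, in 10 mM phosphate buffer pH 7.2, sonicated 1 min on addition. Compound added in MeOH at 10 μM final, with curcumin reference alongside. Polymerization followed by UV-vis at 190-380 nm over 0-6 h. Spectra of compound alone were subtracted. At least three independent runs.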

[4] = target: T2, Cannabinoid receptor 2 (Homo sapiens, UniProt P34972); experiment: Displacement of [3H]CP-55940 from human recombinant CB2 receptor expressed in HEK293 cells at 10 uM after 90 mins; format: cell-based
T2 sequence (P34972 whole entry): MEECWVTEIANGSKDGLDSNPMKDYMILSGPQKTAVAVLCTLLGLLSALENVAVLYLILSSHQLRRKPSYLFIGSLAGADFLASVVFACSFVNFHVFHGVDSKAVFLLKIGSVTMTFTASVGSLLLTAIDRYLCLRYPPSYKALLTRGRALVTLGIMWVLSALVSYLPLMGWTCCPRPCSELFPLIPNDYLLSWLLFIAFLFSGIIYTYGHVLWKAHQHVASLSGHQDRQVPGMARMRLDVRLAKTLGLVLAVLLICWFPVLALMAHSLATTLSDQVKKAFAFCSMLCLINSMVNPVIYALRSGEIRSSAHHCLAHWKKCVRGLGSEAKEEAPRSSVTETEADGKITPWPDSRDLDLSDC

[5] = target: Cholinesterase (Homo sapiens, UniProt P06276); experiment: Inhibition of human serum BuChE using butyrylthiocholine iodide as substrate preincubated for 20 mins prior to substrate addition by Ellman's method; method in brief: as §1
Chain of Cholinesterase (P06276 whole entry): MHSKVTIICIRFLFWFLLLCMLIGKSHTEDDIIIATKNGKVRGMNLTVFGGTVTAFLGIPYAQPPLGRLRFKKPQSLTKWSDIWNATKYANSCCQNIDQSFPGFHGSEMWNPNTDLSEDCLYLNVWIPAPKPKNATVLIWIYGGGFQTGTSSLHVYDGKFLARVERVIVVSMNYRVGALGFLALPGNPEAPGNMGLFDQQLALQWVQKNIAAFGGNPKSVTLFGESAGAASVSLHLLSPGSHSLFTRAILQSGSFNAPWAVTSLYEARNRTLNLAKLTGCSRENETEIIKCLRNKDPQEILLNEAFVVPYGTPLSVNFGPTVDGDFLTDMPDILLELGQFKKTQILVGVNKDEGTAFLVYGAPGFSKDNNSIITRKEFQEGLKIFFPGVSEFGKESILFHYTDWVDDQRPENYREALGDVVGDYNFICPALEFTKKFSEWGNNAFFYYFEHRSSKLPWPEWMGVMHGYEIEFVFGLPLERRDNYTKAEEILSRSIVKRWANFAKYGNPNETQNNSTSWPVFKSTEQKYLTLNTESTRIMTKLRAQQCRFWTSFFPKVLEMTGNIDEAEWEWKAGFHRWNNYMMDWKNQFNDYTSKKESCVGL

[6] = target: T1, Cannabinoid receptor 1; experiment: Displacement of [3H]CP-55940 from human recombinant CB1 receptor expressed in HEK293 cells after 90 mins; format: cell-based
Method in brief: (§2)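 Membranes from HEK-293 cells stably expressing human recombinant CB1 (Bmax 2.5 pmol/mg) or CB2 (Bmax 4.7 pmol/mg). Incubated with [3H]-CP-55,940 (CB1 0.14 nM, Kd 0.18 nM; CB2 0.084 nM, Kd 0.31 nM) and increasing compound concentrations for 90 min at 30 °C. Non-specific binding defined with 10 […] 55212-2. IC50 by non-linear regression, converted to Ki by Cheng-Prusoff. Means of at least n = 3.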

[7] = target: T2, Cannabinoid receptor 2; experiment: Displacement of [3H]CP-55940 from human recombinant CB2 receptor expressed in HEK293 cells after 90 mins; format: cell-based; method in brief: as §2

| SMILES | Activity [1] | IC50 ([2]; read-out: IC50) | inhibition [3] | Activity [4] | IC50 [5] | EC50 [6] | Ki [6] | EC50 [7] | Ki [7] | IC50 [2] | Activity [6] | Activity [7] |
| --- | --- | --- | --- | --- | --- | --- | --- | --- | --- | --- | --- | --- |
| CCN(CC)CCOc1cccc(C(=O)c2c(-c3ccc(OCCCCCCCN(C)Cc4ccccc4)cc3)oc3ccccc23)c1 | 76.5% | 37.1 µM | Active | 77.9% | 1.81 µM | 6.38 µM | 2.57 µM | 2.71 µM | 0.69 µM | – | – | – |
| CN(CCCCCCCOc1ccc(-c2oc3ccccc3c2C(=O)c2ccc3ccccc3c2)cc1)Cc1ccccc1 | 35.1% | – | – | 6.87% | 89.1 µM | > 10 µM | > 10 µM | > 10 µM | > 10 µM | Not Active | – | – |
| CN(CCCCCCCOc1ccc(-c2oc3ccccc3c2C(=O)c2cccc3ccccc23)cc1)Cc1ccccc1 | 13.8% | 101 µM | 48% | 8.9% | 60.1 µM | > 10 µM | > 10 µM | > 10 µM | > 10 µM | – | – | – |
| Cc1ccc(C(=O)c2c(-c3cccc(OCCCCCCCN(C)Cc4ccccc4)c3)oc3ccccc23)cc1 | – | – | – | – | 43.9 µM | – | – | – | – | Not Active | inactive | inactive |
| COc1cc(OC)cc(C(=O)c2c(-c3cccc(OCCCCCCCN(C)Cc4ccccc4)c3)oc3ccccc23)c1 | – | – | – | – | 0.048 µM | – | – | – | – | Not Active | inactive | inactive |
| CN(CCCCCCCCOc1ccc(-c2cc3ccccc3o2)cc1)Cc1ccccc1 | – | – | Active | – | 7.47 µM | – | – | – | – | Not Active | – | – |
| COc1ccccc1C(=O)c1c(-c2cccc(OCCCCCCCN(C)Cc3ccccc3)c2)oc2ccccc12 | – | – | – | – | 1.97 µM | – | – | – | – | Not Active | inactive | inactive |
| CN(CCCCCCCOc1ccc(-c2oc3ccccc3c2C(=O)c2ccc(OCCN3CCOCC3)cc2)cc1)Cc1ccccc1 | 83.1% | 39 µM | Active | 70.6% | 21 µM | 1.37 µM | 0.55 µM | 2.27 µM | 0.58 µM | – | – | – |
| COc1cccc(C(=O)c2c(-c3cccc(OCCCCCCCN(C)Cc4ccccc4)c3)oc3ccccc23)c1OC | – | – | – | – | 3.01 µM | – | – | – | – | Not Active | inactive | inactive |
| CCN(CC)CCOc1ccc(C(=O)c2c(-c3ccc(OCCCCCCCN(C)Cc4ccccc4)cc3)oc3ccccc23)cc1 | 35.2% | 78 µM | Active | 92% | 23 µM | > 10 µM | > 10 µM | 4.65 µM | 1.18 µM | – | – | – |
| CN(CCCCCCCOc1ccc(-c2cc3ccccc3o2)cc1)Cc1ccccc1 | 57.8% | – | – | 21.8% | – | 6.95 µM | 2.8 µM | > 10 µM | > 10 µM | – | – | – |
| CCN(CC)Cc1ccc(C(=O)c2c(-c3ccc(OCCCCCCCN(C)Cc4ccccc4)cc3)oc3ccccc23)cc1 | 47.7% | 100 µM | Active | 65.2% | 9.42 µM | > 10 µM | > 10 µM | 4.4 µM | 1.12 µM | – | – | – |
| COc1cccc(C(=O)c2c(-c3cccc(OCCCCCCCN(C)Cc4ccccc4)c3)oc3ccccc23)c1 | – | – | – | – | 1.37 µM | – | – | – | – | Not Active | inactive | inactive |
| CN(CCCCCOc1ccc(-c2cc3ccccc3o2)cc1)Cc1ccccc1 | – | 215 µM | Active | – | 6.6 µM | – | – | – | – | – | – | – |
| CN(CCCOc1ccc(-c2cc3ccccc3o2)cc1)Cc1ccccc1 | – | – | Active | – | 136 µM | – | – | – | – | Not Active | – | – |
| COc1ccc(C(=O)c2c(-c3cccc(OCCCCCCCN(C)Cc4ccccc4)c3)oc3ccccc23)cc1OC | – | – | – | – | 2.51 µM | – | – | – | – | Not Active | inactive | inactive |
